# Published values collected from several papers.
# Each line is one published result; the experiments were not run side by side.
Compound,cell line,test,conditions,IC50
O=C(NO)c1ccc(Cn2cnc3c(Nc4cccc([N+](=O)[O-])c4)ncnc32)cc1,HEL,"cell growth or viability, MTT",72 h,2.07 µM
OCc1ccc(-c2nn(Cc3ccccc3)c3ccccc23)o1,CC-LP-1,"cell growth or viability, ATP luminescence",,> 46 µM
O=C(CSc1nc2ccccc2s1)N/N=C/c1ccc(OCC(=O)Nc2ccc([N+](=O)[O-])cc2)cc1,HEL 299,"cell growth or viability, MTS",72 h,> 100 µM
OCc1ccc(-c2nn(Cc3cccnc3)c3ccccc23)o1,CC-LP-1,"cell growth or viability, ATP luminescence",,~46 µM
CN1CCN(c2ccc(Nc3c4ccccc4nc4ccccc34)cc2)CC1,SNU-449,"cell growth or viability, imaging",72 h,4.68 µM
Cc1cc(NS(=O)(=O)c2ccc(NC(=O)/C(C#N)=C/c3ccc(N4CCCCC4)cc3)cc2)no1,HSF,"cell growth or viability, MTT",48 h,> 200 µM
Cc1cc2c(C(N)=O)cccc2n1-c1nc2c(c(NCc3ccccc3)n1)CCCN2,KMS-11,cell growth or viability,72 h,1.3 µM
COc1ccc(Nc2ncnc3c2ncn3Cc2ccc(C(=O)NO)cc2)cc1,HEL,"cell growth or viability, MTT",72 h,0.8 µM
CCC(=CCc1c(O)cc2c(c1O)C(=O)C[C@@H](c1ccc(O)cc1)O2)CC,HeLa,"cell growth or viability, MTT",48 h,22.8 µM
COc1cccc(Cn2nc(-c3ccc(CO)o3)c3ccccc32)c1,CC-LP-1,"cell growth or viability, ATP luminescence",,> 46 µM
Cc1ccc(S(=O)(=O)NC(=O)c2cc3ccccc3n2Cc2ccc(C3CC3)c3ccccc23)cc1,mouse BMDM,"IL-1β release, inhibitor, ELISA",LPS-stimulated,2.61 µM
NCc1ccc(-c2nn(Cc3ccccc3)c3ccccc23)o1,CC-LP-1,"cell growth or viability, ATP luminescence",,> 46 µM
C(=N\Nc1cc(N/N=C/c2ccc3ccccc3n2)ncn1)/c1ccc2ccccc2n1,BGC-823,"cell growth or viability, MTT",48 h,12.3 µM
O=C(CSc1nc2ccccc2s1)N/N=C/c1ccc(OCC(=O)Nc2cccc(Br)c2)cc1,HEL 299,"cell growth or viability, MTS",72 h,> 100 µM
C=CC(=O)N1CCC[C@@H](n2nc(-c3ccc(Oc4ccccc4)cc3)c3c(N)ncnc32)C1,SU-DHL-6,"cell growth or viability, resazurin",72 h,> 0.5 µM
OCc1ccc(-c2nn(Cc3ccccn3)c3cccnc23)o1,CC-LP-1,"cell growth or viability, ATP luminescence",,> 46 µM
C#Cc1cccc(Nc2ncnc3cc(OCCOC)c(OCCOC)cc23)c1,BGC-823,"cell growth or viability, MTT",48 h,> 20 µM
COc1cc([C@@H]2c3cc4c(cc3[C@@H](O[C@@H]3O[C@@H]5CO[C@@H](C)O[C@H]5[C@H](O)[C@H]3O)[C@H]3COC(=O)[C@H]23)OCO4)cc(OC)c1O,HEL 299,"cell growth or viability, MTS",72 h,> 10 µM
Cc1cc(NS(=O)(=O)c2ccc(NC(=O)/C(C#N)=C/c3cccnc3)cc2)no1,HSF,"cell growth or viability, MTT",48 h,> 200 µM
OCc1ccc(-c2nn(Cc3ccccn3)c3ccccc23)o1,CC-LP-1,"cell growth or viability, ATP luminescence",,> 46 µM
C(=N\Nc1cc(N/N=C/c2cccc3cccnc23)nc(-c2ccccc2)n1)/c1cccc2cccnc12,BGC-823,"cell growth or viability, MTT",48 h,16.9 µM
COc1ccc(Nc2ncnc3c2ncn3Cc2ccc(C(=O)Nc3ccccc3N)cc2)cc1,NB-4,"cell growth or viability, MTT",72 h,2.44 µM
COc1ncccc1Cn1nc(-c2ccc(CO)o2)c2ccccc21,CC-LP-1,"cell growth or viability, ATP luminescence",,> 46 µM
O=C(NO)c1ccc(Cn2cnc3c(Nc4ccc(Br)cc4F)ncnc32)cc1,NB-4,"cell growth or viability, MTT",72 h,1.41 µM
COc1cccc2c1C(=O)c1c(O)c3c(c(O)c1C2=O)C[C@@](O)(C(=O)CO)C[C@@H]3O[C@H]1C[C@H](N)[C@H](O)[C@H](C)O1,BGC-823,cell growth or viability,96 h,0.0818 µM
COc1cccc2c1C(=O)c1c(O)c3c(c(O)c1C2=O)C[C@@](O)(C(=O)CO)C[C@@H]3O[C@H]1C[C@H](N)[C@H](O)[C@H](C)O1,HeLa,"cell growth or viability, MTT",48 h,0.2 µM
Nc1ccccc1NC(=O)c1ccc(Cn2cnc3c(Nc4ccc(Cl)cc4)ncnc32)cc1,NB-4,"cell growth or viability, MTT",72 h,0.73 µM
CN1C(=O)C(=O)c2cc3c(c4c2c1cc1ccccc14)OCO3,H69AR,"cell growth or viability, MTT",75 h,44.6 µM
NCc1ccc(-c2nn(Cc3ccccn3)c3cccnc23)o1,CC-LP-1,"cell growth or viability, ATP luminescence",,> 46 µM
O=C(NO)c1ccc(Cn2cnc3c(Nc4ccc(F)c(Cl)c4)ncnc32)cc1,HEL,"cell growth or viability, MTT",72 h,3.54 µM
O=c1[nH]cc(F)c(=O)[nH]1,HSF,"cell growth or viability, MTT",48 h,76.9 µM
Nc1ccccc1NC(=O)c1ccc(Cn2cnc3c(Nc4ccc(Br)cc4F)ncnc32)cc1,NB-4,"cell growth or viability, MTT",72 h,0.39 µM
Cc1cnc(CNC(=O)c2c(=O)c3ccc(N4CCCN(C)CC4)nc3n3c2sc2ccccc23)cn1,SNU-449,"cell growth or viability, imaging",72 h,0.37 µM
O=C(NO)c1ccc(Cn2cnc3c(Nc4ccc(Cl)cc4)ncnc32)cc1,HEL,"cell growth or viability, MTT",72 h,0.77 µM
CN(C)c1cccc2c(S(=O)(=O)NCCCCN=C=S)cccc12,HDFa,"cell growth or viability, MTT",24 h,28.4 µM
